Source: ChEMBL document CHEMBL2157930, “Synthesis and structure-activity relationship of berberine analogues in LDLR up-regulation and AMPK activation” (2012)
Calls of active or inactive are those of the source.

Legend:
[1] = tested on: HepG2; assay: Up regulation of LDLR expression in human HepG2 cells at 10 uM after 12 hrs by RT-PCR relative to untreated control; format: functional
How it was run: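 HepG2 cells (MEM, 10% FBS, about 70% confluent) treated at 10 uM for 12 h. LDLR mRNA measured by real-time RT-PCR, reverse transcription 42 °C for 15 min. Normalized to β-actin by the comparative threshold cycle method and expressed as fold of untreated control (set to 1). Mean ± SEM of 3 separate experiments.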

[2] = tested on: HepG2; assay: Increase in AMPKalpha phosphorylation in human HepG2 cells at 10 uM after 4 hrs by Western blot analysis relative to untreated control; format: cell-based
How it was run: (§1)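 HepG2 cells in MEM with 10% FBS and antibiotics, 37 °C, 5% CO2, plated the day before to about 70% confluence. Treated with vehicle or compound at 10 uM for 4 h. Whole-cell lysates were run on SDS-PAGE and Western blotted for Thr172-phospho-AMPKa and total AMPKa. Bands were scanned and p-AMPKa was expressed as a percentage of total AMPKa. Mean ± SEM of 3 experiments.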

[3] = tested on: HepG2; assay: Increase in total AMPKalpha level in human HepG2 cells at 10 uM after 4 hrs by Western blot analysis relative to untreated control; format: functional, cell-based; how it was run: as §1
[4] = tested on: HepG2; assay: Increase in AMPKalpha phosphorylation in human HepG2 cells at 10 uM after 4 hrs by Western blot analysis relative to untreated control relative to total AMPKalpha level; format: cell-based; how it was run: as §1
[5] = tested on: HepG2; assay: Induction of AMPKalpha phosphorylation in human HepG2 cells after 4 hrs by Western blot analysis relative to untreated control; format: cell-based
How it was run: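 HepG2 cultured as above, about 70% confluent, then exposed to a range of concentrations for 4 h. Western blot for Thr172-phospho-AMPKa and total AMPKa, densitometry, p-AMPKa as a percentage of total, relative to untreated cells. Mean ± SEM of 3 experiments.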

[6] = tested on: L6; assay: Induction of AMPKalpha phosphorylation in rat L6 cells; format: cell-based
[7] = tested on: HepG2; assay: Induction of AMPKalpha phosphorylation in human HepG2 cells at 10 uM by Western blot analysis relative to untreated control; format: cell-based; conditions: TDE = time-dependent effect
How it was run: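 Time course in HepG2: cells given 10 uM for different time intervals. Western blot for Thr172-phospho-AMPKa and total AMPKa, bands quantified, p-AMPKa as a percentage of total, compared with untreated cells. Mean ± SEM of 3 repeats.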

| Structure (SMILES) | fold change (FC) [1] | also measured |
| --- | --- | --- |
| COc1cc2cc3[n+](cc2c(Cl)c1OC)CCc1cc2c(cc1-3)OCO2.[Cl-] | 0.92 |  |
| CCOc1cc2c(cc1OC)-c1cc3ccc(OC)c(OC)c3c[n+]1CC2.[Cl-] | 1.02 |  |
| CCOc1cc2c(cc1OC)CC[n+]1cc3cc(OC)c(OC)cc3cc1-2.[Cl-] | 0.96 |  |
| COc1ccc2cc3[n+](cc2c1Cl)CCc1cc2c(cc1-3)OCO2.[Cl-] | 1.12 |  |
| [Cl-].c1c2c(cc3c1OCO3)-c1cc3cc4c(cc3c[n+]1CC2)OCCO4 | 0.96 |  |
| COc1ccc2cc3[n+](cc2c1O)CCc1cc2c(cc1-3)OCO2 |  | Activity [2]: Active |
| COc1cc2c(c(OC)c1OC)-c1cc3ccc(OC)c(OC)c3c[n+]1CC2.[Cl-] | 0.88 |  |
| CCOc1cc2c(cc1OC)CC[n+]1cc3c(OC)c(OC)ccc3cc1-2.[Cl-] | 1 |  |
| COc1cc2c(cc1O)-c1cc3ccc(OC)c(OC)c3c[n+]1CC2.[Cl-] [COLUMBAMINE CHLORIDE] | 1.15 |  |
| COc1cc2cc3[n+](cc2cc1OC)CCc1c-3ccc(OC)c1OC.[Cl-] | 0.92 |  |
| COc1ccc2c(c1OC)CC[n+]1cc3c(OC)c(OC)ccc3cc1-2.[Cl-] | 0.89 |  |
| COc1cc(Br)c2cc3[n+](cc2c1O)CCc1cc2c(cc1-3)OCO2.[Cl-] | 0.94 |  |
| CCOc1cc2c(cc1OC)-c1cc3cc(OC)c(OC)cc3c[n+]1CC2.[Cl-] | 1.04 |  |
| COc1ccc2cc3[n+](cc2c1OC)CCc1cc2c(cc1-3)OCO2.[Cl-] [BERBERINE CHLORIDE] | 2.35 | Activity [3]: Active; Activity [2]: Active; fold change (FC) [4]: < 3.2 |
| COc1ccc2cc3n(cc-2c1=O)CCc1cc2c(cc1-3)OCO2 |  | Activity [2]: Active |
| COc1ccc2cc3[n+](cc2c1F)CCc1cc2c(cc1-3)OCO2.[Cl-] | 1 |  |
| CCOc1cc2cc3[n+](cc2cc1OC)CCc1cc2c(cc1-3)OCO2.[Cl-] | 0.91 |  |
| COc1cc2cc3[n+](cc2cc1OC)CCc1cc2c(cc1-3)OCO2.[Cl-] [PSEUDOBERBERINE] | 3.23 | Activity [3]: Active; Activity [5]: Dose-dependent effect; Activity [2]: Active; fold change (FC) [4]: 2.6; Activity [6]: Active; Activity [7]: tde |
